Experimental findings from ChEMBL document CHEMBL1155247, “SAR and biological evaluation of SEN12333/WAY-317538: Novel alpha 7 nicotinic acetylcholine receptor agonist” (Bioorg Med Chem, 2009) are described below.

Molecules are shown by their SMILES. Calls of active or inactive are those of the source. No cut-off for these calls is given here. A value given as a limit tells only on which side of the number the result lay.

The target of data set [1] is T1, Neuronal acetylcholine receptor subunit alpha-7 (Rattus norvegicus, UniProt Q05941). Kind of data set: Agonist activity at rat alpha7 nAChR expressed in rat GH4C1 cells assessed as calcium flux by FLIPR assay. The data set is classed as functional, cell-based, GH4-C1. In outline:
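GH4C1 cells stably expressing rat α7, 1 × 10^5 cells/well, cultured 24 h. Loaded 40 min at 37 °C with 4 µM Fluo-4-AM in HBSS-20 mM HEPES pH 7.4 with probenecid. FLIPR calcium flux read after first compound addition (1 min at 1 s, then every 30 s for 10 min). MAX–MIN signal normalized to positive control; EC50 by sigmoidal variable-slope fit.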
On the technique in general: Calcium assays in cells follow changes in intracellular calcium, usually with a dye or a luminescent sensor.

Data set [2] deals with Histamine H3 receptor (Homo sapiens) (UniProt Q9Y5N1). Kind of data set: Binding affinity to histamine H3 receptor expressed in HEK293 cells at 10 uM. It counts as cell-based.
Sequence of Histamine H3 receptor (Homo sapiens) (Q9Y5N1 whole entry): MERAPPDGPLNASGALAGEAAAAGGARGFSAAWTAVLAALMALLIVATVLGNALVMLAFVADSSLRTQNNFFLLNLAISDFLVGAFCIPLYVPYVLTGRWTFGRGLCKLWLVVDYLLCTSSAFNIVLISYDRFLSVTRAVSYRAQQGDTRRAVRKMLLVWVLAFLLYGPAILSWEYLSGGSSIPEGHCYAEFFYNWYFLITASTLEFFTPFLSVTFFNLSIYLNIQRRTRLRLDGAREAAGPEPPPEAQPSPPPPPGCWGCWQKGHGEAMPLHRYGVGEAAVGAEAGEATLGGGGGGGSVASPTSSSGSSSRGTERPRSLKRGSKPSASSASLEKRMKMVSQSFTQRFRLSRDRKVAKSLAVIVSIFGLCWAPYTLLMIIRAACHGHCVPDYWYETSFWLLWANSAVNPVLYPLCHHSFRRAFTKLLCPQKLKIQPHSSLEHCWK
Data set [3] concerns the target T1, Neuronal acetylcholine receptor subunit alpha-7. Put plainly: Displacement of [3H]epibatidine from rat alpha7 nAChR expressed in rat GH4C1 cells. It counts as cell-based, GH4-C1. In outline:
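Membranes from GH4C1 cells expressing rat α7 were incubated with 5 nM [3H]-epibatidine in 50 mM HEPES pH 7.4 with KCl, NaCl and MgCl2, for 1 h at 23 °C. Nonspecific binding defined with 300 µM nicotine. Bound ligand separated by GF/B filtration with five washes in ice-cold buffer.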
Background: Loss of bound radioactivity is the signal in a displacement assay; it reports binding, not function.

The target in data set [4] is Neuronal acetylcholine receptor subunit alpha-7 (Rattus norvegicus) (UniProt Q05941). Kind of data set: (§1) Activity at rat alpha7 nAChR expressed in rat GH4C1 cells by patch clamp technique. It counts as cell-based. The conditions noted are these: GH4-C1. In outline: (§2)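 GH4C1 cells stably expressing rat α7 were pretreated with 0.5 mM Na-butyrate for 2 days. Whole-cell clamp at −60 mV; pipette contained K-gluconate, EGTA, ATP. Agonist or acetylcholine applied by fast perfusion in HBSS + 10 mM HEPES as 500 ms pulses at 10 s intervals, sampled at 1 kHz. Peak amplitude and charge measured; EC50 from concentration–response curves.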
Sequence of Neuronal acetylcholine receptor subunit alpha-7 (Rattus norvegicus) (Q05941 whole entry, the tested form may be a part): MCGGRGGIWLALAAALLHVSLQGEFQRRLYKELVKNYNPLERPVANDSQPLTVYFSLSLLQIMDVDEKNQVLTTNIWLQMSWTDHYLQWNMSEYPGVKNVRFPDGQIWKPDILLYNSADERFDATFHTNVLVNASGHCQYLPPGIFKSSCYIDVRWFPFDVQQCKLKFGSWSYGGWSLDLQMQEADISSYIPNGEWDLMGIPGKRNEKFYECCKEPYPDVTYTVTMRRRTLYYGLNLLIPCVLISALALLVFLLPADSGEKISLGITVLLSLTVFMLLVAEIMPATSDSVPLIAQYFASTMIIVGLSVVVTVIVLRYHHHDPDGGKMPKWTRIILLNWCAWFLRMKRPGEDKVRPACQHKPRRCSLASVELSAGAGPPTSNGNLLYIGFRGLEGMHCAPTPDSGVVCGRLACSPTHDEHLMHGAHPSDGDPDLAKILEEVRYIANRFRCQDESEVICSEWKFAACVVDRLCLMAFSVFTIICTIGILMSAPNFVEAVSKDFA
A general note: In patch-clamp work, channel activity is measured electrically.

Data set [5] addresses T1, Neuronal acetylcholine receptor subunit alpha-7. The description is as §1. It counts as cell-based, GH4-C1. In outline: as §2
Data set [6] concerns the target Acetylcholine receptor; alpha1/beta1/delta/gamma (Homo sapiens) (UniProt P02708+P07510+P11230+Q07001). Put plainly: Activity at alpha-1-beta-1-gamma-delta nAChR in human TE671 cells assessed as effect on membrane potential by FLIPR assay. It counts as cell-based. The settings on record: TE-671. In outline:
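TE671 rhabdomyosarcoma cells, as endogenous muscle nAChR, were plated at 5 × 10^4 cells/well 24 h before assay. Loaded with membrane-potential dye in HBSS for 60 min at rt, then read on FLIPR with 10 s baseline before compound addition. First-addition signal taken as SUM of fluorescence, normalized to 1 µM epibatidine. EC50 from sigmoidal variable-slope fit.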

The target of data set [7] is Neuronal acetylcholine receptor; alpha4/beta2 (Homo sapiens) (UniProt P17787+P43681). Kind of data set: Inhibition of alpha4beta2 nAChR at 10 uM. It counts as protein-complex assay.
The target in another data set is hERG (KCNH2) (Homo sapiens, UniProt Q12809). Kind of data set: Inhibition of human ERG expressed in CHO cells at 1 uM. The data set is classed as cell-based. The settings on record: CHO cells expressing human ERG.
Sequence of hERG (KCNH2) (Q12809 whole entry): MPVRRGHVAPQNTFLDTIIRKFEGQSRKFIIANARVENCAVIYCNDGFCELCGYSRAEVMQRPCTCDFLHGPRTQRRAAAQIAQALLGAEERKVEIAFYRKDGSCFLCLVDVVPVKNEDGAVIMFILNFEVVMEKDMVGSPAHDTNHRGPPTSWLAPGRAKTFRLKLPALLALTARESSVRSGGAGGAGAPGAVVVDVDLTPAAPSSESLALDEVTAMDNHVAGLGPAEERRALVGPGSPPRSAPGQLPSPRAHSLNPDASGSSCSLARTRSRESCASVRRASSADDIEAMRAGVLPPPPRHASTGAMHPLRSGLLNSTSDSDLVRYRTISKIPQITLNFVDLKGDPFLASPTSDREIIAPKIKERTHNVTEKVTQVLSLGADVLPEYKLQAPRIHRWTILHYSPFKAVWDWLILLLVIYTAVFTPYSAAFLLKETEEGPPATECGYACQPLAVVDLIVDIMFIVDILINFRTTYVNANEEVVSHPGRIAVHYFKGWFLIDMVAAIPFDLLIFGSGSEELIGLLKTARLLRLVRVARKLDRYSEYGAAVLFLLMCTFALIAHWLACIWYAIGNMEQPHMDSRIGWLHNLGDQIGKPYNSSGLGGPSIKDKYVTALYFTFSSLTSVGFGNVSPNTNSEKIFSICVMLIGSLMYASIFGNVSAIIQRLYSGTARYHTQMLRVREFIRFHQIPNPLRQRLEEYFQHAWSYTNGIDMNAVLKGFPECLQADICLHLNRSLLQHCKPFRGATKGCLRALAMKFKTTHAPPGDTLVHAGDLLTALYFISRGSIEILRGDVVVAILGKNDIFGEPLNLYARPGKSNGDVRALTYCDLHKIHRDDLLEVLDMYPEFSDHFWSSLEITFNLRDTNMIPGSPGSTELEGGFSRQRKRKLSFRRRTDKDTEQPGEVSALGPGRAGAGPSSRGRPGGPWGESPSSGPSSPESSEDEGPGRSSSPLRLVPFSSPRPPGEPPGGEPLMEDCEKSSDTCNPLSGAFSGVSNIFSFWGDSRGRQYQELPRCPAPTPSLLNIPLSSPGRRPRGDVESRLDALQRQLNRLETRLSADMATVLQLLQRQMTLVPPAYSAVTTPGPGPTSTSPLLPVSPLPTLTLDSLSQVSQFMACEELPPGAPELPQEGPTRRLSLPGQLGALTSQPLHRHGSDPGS
Data set [8] is described as follows: Cmax in Wistar rat at 10 mg/kg, ip. The settings on record: in vivo. It counts as ADME, organism-based. More on the design: dose 10 mg/kg, route intraperitoneal. The gist of the method:
(§3)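 Male Wistar rats, 6–8 weeks, 200–250 g, given a single 10 mg/kg ip dose at time 0. Plasma and brain were sampled at 0, 0.5, 1 and 3 h. Plasma was protein-precipitated with acetonitrile containing internal standard. Brain was homogenized and extracted with methanol. Analysis by LC–MS/MS; detection limits 1 ng/mL plasma and 10 ng/g brain.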

The nature of data set [9]: Half life in Wistar rat at 10 mg/kg, ip. The settings on record: in vivo. It counts as ADME, organism-based. More on the design: dose 10 mg/kg, route intraperitoneal. In outline:
as §3

Data set [10] relates to Rattus norvegicus. Put plainly: AUC (last) in Wistar rat at 10 mg/kg, ip. The data set is classed as ADME, organism-based, Plasma. More on the design: time 0 - last, dose 10 mg/kg, route intraperitoneal. The conditions noted are these: in vivo. In outline: as §3
Data set [11] is described as follows: Ratio of drug level from brain to plasma in Wistar rat at 10 mg/kg, ip. The data set is classed as ADME, organism-based. More on the design: dose 10 mg/kg, route intraperitoneal. The gist of the method: as §3
Data set [12] in a line: Oral bioavailability in Wistar rat. The data set is classed as ADME, organism-based. The conditions noted are these: in vivo.
The subject of data set [13] is Rattus norvegicus. Put plainly: Inhibition of scopolamine-induced immediate working memory deficit in Wistar rat at 1 to 10 mg/kg, ip after 48 hrs by novel-object recognition test. It counts as functional, organism-based.
Data set [14] concerns the target T2, 5-hydroxytryptamine receptor 3A (Homo sapiens) (UniProt P46098).
T2 sequence (whole entry): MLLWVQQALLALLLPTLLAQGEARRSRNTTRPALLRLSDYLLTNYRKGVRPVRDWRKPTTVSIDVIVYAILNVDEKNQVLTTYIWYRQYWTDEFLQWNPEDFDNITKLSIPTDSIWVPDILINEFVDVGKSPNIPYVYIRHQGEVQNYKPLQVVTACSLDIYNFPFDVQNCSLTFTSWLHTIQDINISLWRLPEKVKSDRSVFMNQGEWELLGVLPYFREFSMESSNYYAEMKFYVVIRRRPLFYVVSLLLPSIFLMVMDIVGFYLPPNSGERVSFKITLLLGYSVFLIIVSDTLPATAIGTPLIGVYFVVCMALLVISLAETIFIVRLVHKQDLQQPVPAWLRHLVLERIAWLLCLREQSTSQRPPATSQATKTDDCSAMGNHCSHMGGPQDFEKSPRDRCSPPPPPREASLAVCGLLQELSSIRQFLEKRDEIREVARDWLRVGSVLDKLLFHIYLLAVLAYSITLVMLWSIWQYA
Kind of data set: Activity at human 5HT3 receptor expressed in human HEK293 cells assessed as calcium flux by FLIPR assay.

In data set [15] the test system is Rattus norvegicus. Kind of data set: Inhibition of MK-801-induced immediate working memory deficit in Long Evans rat at 1 to 10 mg/kg, ip after 48 hrs by novel-object recognition test.
The subject of data set [16] is Rattus norvegicus. Kind of data set: Cognitive enhancing effect in Wistar rat assessed as minimized spontaneous decay of episodic memory at 3 mg/kg, ip after 24 hrs by novel-object recognition test.

T1 sequence (Q05941 whole entry): as the sequence (Q05941 whole entry, the tested form may be a part) above

By EC50 is commonly meant the midpoint of the concentration-response curve. In the case of `COc1ccccc1N1CCN(CCCCC(=O)Nc2ccc(-c3cccnc3)cc2)CC1`, the EC50 in data set [1] stood at 2.47 µM.

As usually defined, the Ki is a dissociation constant, usually derived from enzyme kinetics or from competition with a known ligand. Low readings indicate tighter binding, high ones weaker binding. For orientation: Emax means the size of the effect at its maximum, as opposed to the concentration needed. Usually inhibition stands for the drop in the measured response relative to a control, in per cent. By Cmax is commonly meant the maximum level reached in the sampled fluid or tissue. What is called half-life is how long it takes for the measured level to halve. Lower therefore signals fast loss. A word on the AUC: it is the area under the concentration-time curve, a measure of exposure. A high value points to high exposure. What is called Kp is the ratio of the level in a tissue or fluid to that in plasma or blood. By bioavailability is commonly meant dose-corrected exposure relative to a reference, in per cent. Turning to `Cl.O=C(CCCCN1CCOCC1)Nc1ccc(-c2cccnc2)cc1`, the EC50 in data set [1] came to 1.65 µM; in [5], 12 µM. Besides, the outcome (in [2]; in the data set with Rattus norvegicus [16]) was Active. Further, the Ki in data set [3] was 0.26 µM. The compound further yielded an Emax in data set [4] of 88%. Moreover, in [6], the result was inactive. Besides, the inhibition in [7] came out at 45%. Besides, on hERG (KCNH2), the inhibition at 1 µM is 6%. Also, the Cmax in data set [8] worked out at 244 ng/mL. In [9], the half-life is 48 min. For the same compound, the AUC in the data set on Rattus norvegicus [10] came out at 347 ng·h/mL. For the same compound, the Kp in [11] is 2.5. The bioavailability in data set [12] is 57%. Moreover, the inhibition result in the data set with Rattus norvegicus [13] and with Rattus norvegicus [15] was “Active” throughout. For the same compound, in data set [14], the Selectivity ratio result is “inactive”.

For the compound `O=C(CCCCN1CCCCC1)Nc1ccc2c(c1)OCO2`, the EC50 in data set [1] turned out to be 10.9 µM.

Consider `CC(=O)N1CCN(CCCCC(=O)Nc2ccc(-c3cccnc3)cc2)CC1`, for which, in data set [1], the EC50 was determined as 2.78 µM.

Consider `CCN(CC)C(=O)C1CCCN(CCCCC(=O)Nc2ccc(-c3cccnc3)cc2)C1` (stereo not drawn), for which the EC50 in [1] was above 30 µM.

`CC(C)Oc1ccccc1-c1ccc(NC(=O)CCCCN2CCCCC2)cc1`: the EC50 in data set [1] was 0.24 µM.

Take `O=C(CCCCN1CCCCC1)Nc1ccc2ncccc2c1`: the EC50 in data set [1] came out at 5.07 µM.

In the case of `COc1ccc(N2CCN(CCCCNC(=O)c3ccc(-c4ccccn4)cc3)CC2)c(OC)c1`, the EC50 in data set [1] is 2.84 µM.

Turning to `COc1ccc(N2CCN(CCCCNC(=O)c3ccc([N+](=O)[O-])cc3)CC2)c(OC)c1`, the half-maximal effective concentration (EC50) in data set [1] is above 30 µM.

Turning to `COc1ccc(N2CCN(CCCCNC(=O)c3ccc(Br)cc3)CC2)c(OC)c1`, the EC50 in data set [1] is above 30 µM.

As to `COc1ccc(N2CCN(CCCCNC(=O)c3ccc(-c4ccccc4F)cc3)CC2)c(OC)c1`, the EC50 in data set [1] is 6.03 µM.

As to `O=C(CCCCN1CCCCC1)Nc1cccc(Br)c1`, in [1], the EC50 came out at 2.07 µM.

As for `NC(=O)c1cccc(-c2ccc(NC(=O)CCCCN3CCCCC3)cc2)c1`, in [1], the EC50 came to 0.09 µM.

Turning to `CC(=O)Nc1cccc(-c2ccc(NC(=O)CCCCN3CCCCC3)cc2)c1`, in data set [1], the EC50 was determined as 0.12 µM.

Take `CN(CCCCC(=O)Nc1ccc(-c2cccnc2)cc1)CCc1ccccn1`: in data set [1], the EC50 stood at 3.27 µM.

In the case of `CC(=O)c1cccc(-c2ccc(NC(=O)CCCCN3CCCCC3)cc2)c1`, in [1], the EC50 is 0.99 µM.

With `COc1ccc(N2CCN(CCCCNC(=O)c3ccc(-c4ccccc4OC)cc3)CC2)c(OC)c1`, the EC50 in data set [1] was determined as 2.91 µM.

As to `O=C(CCCCN1CCCCC1)Nc1ccc(-c2ccc(F)cc2F)cc1`, the EC50 in data set [1] was 0.16 µM.

Turning to `CN1CCN(CCCCC(=O)Nc2ccc(-c3cccnc3)cc2)CC1`, the EC50 in data set [1] worked out at 3.56 µM.

As to `CC(=O)N1CCCN(CCCCC(=O)Nc2ccc(-c3cccnc3)cc2)CC1`, the EC50 in [1] is 2.66 µM.

Consider `COc1ccc(N2CCN(CCCCNC(=O)c3ccc(-c4ccccc4Cl)cc3)CC2)c(OC)c1`, for which the EC50 in data set [1] came to 3.11 µM.

Take `O=C(CCCCN1CCCCCC1)Nc1ccc(-c2cccnc2)cc1`: in [1], the EC50 is 0.54 µM.

For `COc1ccc(N2CCN(CCCCNC(=O)c3ccc(-c4ccccc4)cc3)CC2)c(OC)c1`, the EC50 in data set [1] was above 30 µM.

For `COc1ccc(N2CCN(CCCCNC(=O)c3ccc(-c4ccccc4C)cc3)CC2)c(OC)c1`, in data set [1], the EC50 was found to be 5.77 µM.

Regarding `Cc1cccc(NC(=O)CCCCN2CCCCC2)c1`, in data set [1], the EC50 was above 30 µM.

As for `O=C(CCCCN1CCCCC1)Nc1ccc(Br)cc1`, in [1], the EC50 turned out to be 1.35 µM.

As to `O=C(CCCCN1CCCCC1)Nc1ccc(-c2cccnc2)cc1`, in [1], the EC50 was 0.53 µM.
